Source: PubChem
Shown are actives, neighbours in structure and some others; about 8.2% of the full set was active somewhere.
HePTP inh: inhibitors of human HePTP phosphatase, primary screen, biochemical, absorbance, leukemia target. recombinant HePTP phosphatase activity, OD absorbance. inhibition, % at 20 µM. Tyrosine-protein phosphatase non-receptor type 7 (Homo sapiens), P35236. AID 521, 2006. hit rate 0.64% among 110,000; in the data active means inhibition above about 50%
RORA act: activators of orphan receptor RORA, primary screen, cell-based, luminescence; AID 560, 2006; activation, % at 10 µM; Nuclear receptor ROR-alpha (Homo sapiens), P35398; CHO-K1 Gal4-RORA LBD luciferase reporter; percent increase over mock-subtracted basal signal; hit rate 1.5% among 65,000;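 active means activation above the mean of all tested compounds plus 3 SD, cut at about 49% in these data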
M1 agonist: M1 muscarinic receptor agonists, primary screen, CHO-M1 cells, Fluo-4 calcium, agonist mode. Muscarinic acetylcholine receptor M1. Fluo-4 calcium fluorescence; hits give high values. B-score at 10 µM. hit rate 3% among 64,000;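 active means fluorescence rise, raw or as B-score row- and column-corrected plate score, outside the 99.7% band of its plate's samples, either direction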
D1 mod: D1 CRE-luciferase signal change, two-sided – cell-based, HEK293 D1, dopamine EC30, D1 allosteric modulator project, primary screen. dopamine EC30 potentiation; actives deviate in either direction. B-score at 10 µM. hit rate 5.9% among 58,000;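 active means luminescence count or its row- and column-corrected plate score outside the 99.7% band of the plate's sample wells, on either side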
Target sequence (P21728 whole entry, looked up): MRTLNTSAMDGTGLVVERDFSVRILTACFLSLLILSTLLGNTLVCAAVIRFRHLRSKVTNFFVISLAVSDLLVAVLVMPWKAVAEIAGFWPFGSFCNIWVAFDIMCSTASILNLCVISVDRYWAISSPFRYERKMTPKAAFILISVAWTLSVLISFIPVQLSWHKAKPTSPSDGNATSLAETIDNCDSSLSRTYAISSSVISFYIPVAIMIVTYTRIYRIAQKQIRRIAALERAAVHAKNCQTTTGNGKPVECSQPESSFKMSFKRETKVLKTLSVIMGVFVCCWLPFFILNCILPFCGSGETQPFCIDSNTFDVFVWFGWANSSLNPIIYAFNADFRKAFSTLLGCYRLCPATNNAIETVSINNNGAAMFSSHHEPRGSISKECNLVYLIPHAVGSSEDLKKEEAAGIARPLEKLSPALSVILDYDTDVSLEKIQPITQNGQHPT
SF-1 act: activators of human SF-1, primary screen, cell-based, CHO-K1, Gal4-SF-1 LBD, luciferase luminescence | AID 522, 2006 | CHO-K1 Gal4-SF-1 LBD luciferase reporter; % increase over DMSO SF-1-specific signal | hit rate 1.9% among 65,000 | activation, % at 10 µM;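 active means activation above the mean activation of all tested compounds plus 3 SD, cut at about 50% in these data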
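Test system: CHO-K1 cells co-transfected with Gal4 DBD–human SF-1 LBD, 5xGal4 luciferase reporter. Quantity: 4,000 cells per well. Compound: 10 µM only. Incubation: compound added 1 h post-seeding, 20 h exposure at 37 °C, 5% CO2. Detection: SteadyLite luciferase luminescence. Replication: one test per compound.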
M1 antag: antagonists of rat M1 muscarinic receptor; Muscarinic acetylcholine receptor M1 (Rattus norvegicus), P08482; CHO-M1 cells, Fluo-4 calcium, ACh EC80 antagonist mode; hits give low values; B-score at 10 µM; hit rate 3.4% among 64,000; AID 628, 2007;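 active means calcium fluorescence response, raw or row-and-column corrected B-score, differing from the plate sample mean either way at a set confidence level, mostly lower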
D1 PAM confirm: D1 receptor positive allosteric modulators, retest, confirmation, cell-based, HEK293 D1, CRE-luciferase, duplicate. hit rate 88% among 2,200. luminescence at 10 µM. shares compounds with D1 mod. dopamine EC30 potentiation; hits give high values;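 active means luminescence in either of two replicates above the same-plate mean plus 3 SD of the low-dose dopamine control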
D1 ag no DA: D1 receptor agonism without dopamine, confirmation, mechanism study for D1 allosteric modulator project, cell-based, HEK293 D1, CRE-luciferase, secondary assay 1; luminescence at 10 µM; AID 646, 2007; hit rate 0.8% among 1,900; shares compounds with D1 mod; luminescence, no dopamine; hits give high values; in the data active means luminescence above about 3900
Isoprot counter: alters isoproterenol CRE-luciferase response in HEK293 cells; shares compounds with D1 mod; HEK293 D1 CRE-luciferase, isoproterenol EC30 counter-screen; calls only at 10 µM; hit rate 63% among 2,200;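 active means luminescence in either replicate above plate mean of wells with a partly effective reference agonist dose plus 3 SD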;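 further: isoproterenol raises cAMP through native beta-adrenoceptor Gs so signal bypasses D1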
Of the large screens only hits and unclear results are named; the others gave an inactive call (follow-up assays come after a bar, where shown).

Cc1nc2c(cc(Oc3ccc(S(=O)(=O)N4CCOCC4)cn3)c3ccsc32)s1	D1 mod 8.5, SF-1 act 53 | D1 PAM confirm 12244 | D1 ag no DA inactive | Isoprot counter active
CC1(C)CC(=O)C2=C(C1)OC1=C(C(=O)CC(C)(C)C1)C2c1ccc(Br)c([N+](=O)[O-])c1	none (no result: RORA act, M1 agonist, D1 mod, SF-1 act, M1 antag)
COc1ccc(C2=NOC(C(=O)Nc3ccc(C(C)=O)cc3)C2)cc1OC (stereo not drawn)	D1 mod 5 | D1 PAM confirm 8288 | Isoprot counter active
Cc1cc(C(F)F)n2ncc(C(=O)NC3CCCCCC3)c2n1	D1 mod 6.33 | D1 PAM confirm 10720 | D1 ag no DA inactive | Isoprot counter active
COc1ccc(N2CCN(Cc3nc(N)nc(N4CCCc5ccccc54)n3)CC2)cc1	D1 mod 5.7 (no result: M1 agonist, M1 antag) | D1 PAM confirm 13244 | D1 ag no DA inactive | Isoprot counter active
CC(=O)Nc1ccc(NC(=O)C(C)Oc2ccccc2F)cc1 (stereo not drawn)	none
CCS(=O)(=O)n1nc(-c2ccc(Cl)cc2)nc1N	D1 mod 5 | D1 PAM confirm 8932 | D1 ag no DA inactive | Isoprot counter active
COCCNC(=O)c1ccc(N(C)S(=O)(=O)c2ccc(OC)c(OC)c2)cc1	D1 mod 11.1 | D1 PAM confirm 14404 | D1 ag no DA inactive | Isoprot counter active
O=C(NCC1CCCO1)c1sc(=S)n2c1[nH]c(=O)c1ccc(C(=O)N3CCCCC3)cc12 (stereo not drawn)	none
O=C(c1ccc(N2C(=O)C3CC=C(Cl)CC3C2=O)cc1)N1CCCCC1 (stereo not drawn)	none (no result: D1 mod)
O=C(COc1ccc(F)cc1)NC1CC1	none (no result: D1 mod)
CCCCNC(=O)CSc1nc2ccccc2c(=O)n1C1CCCC1	none
CCCC(=O)c1c(NC(C)C)cc(C)oc1=O	D1 mod 5.68 | D1 PAM confirm 12004 | D1 ag no DA inactive | Isoprot counter active
CCOC(=O)c1c(NC(C)=O)sc2c(O)cccc12	none
COc1ccc(CNc2ccc(S(N)(=O)=O)cc2)c(OC)c1OC	D1 mod 5.3 | D1 PAM confirm 7284 | D1 ag no DA inactive | Isoprot counter active
N#Cc1nc(-c2ccco2)oc1N1CCN(C(c2ccccc2)c2ccccc2)CC1	none
COc1ccc(C(=O)n2nc(-c3ccccc3)nc2N)cc1OC	D1 mod 6.1 | D1 PAM confirm 15096 | D1 ag no DA inactive | Isoprot counter active
CC1(C)CC(=O)c2cnc(NC(=O)CSc3nc4ccccc4o3)nc2C1	none
CCC1(C)NC(=S)N(c2nc(-c3ccccc3)cs2)N1 (stereo not drawn)	none (no result: RORA act, M1 agonist, D1 mod, SF-1 act, M1 antag)
O=C(O)CCSCC(=O)Nc1c(C(=O)C2CC2)oc2ccccc12	D1 mod 8.32 | D1 PAM confirm 14596 | Isoprot counter active
Cc1ccc(-c2nnc(-c3ccccc3)o2)cc1Br	none (no result: D1 mod)
Cc1c(C)c2ccc(OC3CCCCC3=O)cc2oc1=O (stereo not drawn)	D1 mod 2.46 | D1 PAM confirm 6564 | D1 ag no DA inactive | Isoprot counter inactive
CCOCCCNC(=O)CN1C(=O)C(CC)Oc2ccccc21 (stereo not drawn)	none
CCOC(=O)Cc1nnc(NC(=O)CSc2nnc3c4ccccc4n(C(C)C)c3n2)s1	D1 mod 7.5 | D1 PAM confirm 11008 | D1 ag no DA inactive | Isoprot counter active
O=c1cc(CO)oc(CN2CCN(c3ccccc3)CC2)c1O	D1 mod 3.1 (no result: HePTP inh) | D1 PAM confirm inactive | D1 ag no DA inactive | Isoprot counter inactive
COc1ccc(C2=NOC(C(=O)Nc3cc(Br)ccc3O)C2)cc1OC (stereo not drawn)	D1 mod 38 | D1 PAM confirm 25996 | D1 ag no DA inactive | Isoprot counter active
COC(=O)Nc1ccc2c(c1)N(C(=O)CCN(C)C)c1ccccc1CC2	none (no result: RORA act, M1 agonist, D1 mod, SF-1 act, M1 antag)
N=c1c(S(=O)(=O)c2ccccc2)cc2c(=O)n3ccccc3nc2n1CC1CCCO1 (stereo not drawn)	D1 mod 7.59 | D1 PAM confirm 10760 | D1 ag no DA inactive | Isoprot counter active
CCC(=O)Oc1ccc2ccc(=O)oc2c1	none (no result: RORA act, M1 agonist, D1 mod, SF-1 act, M1 antag)
O=C(c1ccc(S(=O)(=O)N2CCOCC2)cc1)N1CCN(c2ccc(F)cc2)CC1	D1 mod 3.3 | D1 PAM confirm inactive | D1 ag no DA inactive | Isoprot counter inactive
COc1ccc(C(=O)c2coc3cc(Br)c(O)c(Br)c23)cc1	none (no result: RORA act, M1 agonist, D1 mod, SF-1 act, M1 antag)
COc1ccc(-c2nc(C#N)c(NCc3ccc(C)cc3)o2)cc1OC	none
CNc1nc(OC)nc(N2CCOCC2)n1	D1 mod 6 | D1 PAM confirm 19816 | D1 ag no DA inactive | Isoprot counter active
Cc1ccc2[nH]c3c(N4CCN(Cc5ccccc5)CC4)ncnc3c2c1	none (no result: D1 mod)
c1ccc(OCCOc2ccccc2-c2nnco2)cc1	D1 mod 4.37 | D1 PAM confirm inactive | D1 ag no DA inactive | Isoprot counter inactive
CCOC(=O)C1CCCN(c2nc3ccccc3nc2C(C#N)C(=O)OC(C)COC)C1 (stereo not drawn)	none (no result: D1 mod)
CCCn1c(SCC(=O)Nc2nccs2)nnc1-c1cccnc1	none
COCCOC(=O)C1=C(C)NC(=O)NC1C1CC=CCC1 (stereo not drawn)	none
COCCCNc1nc2ccccc2nc1NS(=O)(=O)c1cccs1	D1 mod 2.78 | D1 PAM confirm 10820 | D1 ag no DA inactive | Isoprot counter inactive
CCOC(=O)N1CCN(C(=O)c2cnn3c(C)c(Cc4ccc(C)cc4)c(C)nc23)CC1	none
COc1ccc(OCC(=O)Nc2cccc(OC)c2)cc1	none
CN(c1ccccc1)c1nc(N2CCCC2)nc(-n2ccnc2)n1	D1 mod 4.9 | D1 PAM confirm 11496 | D1 ag no DA inactive | Isoprot counter active
Cn1c(=O)c2c(nc(NCCCN3CCOCC3)n2Cc2ccc(Cl)cc2)n(C)c1=O	none (no result: D1 mod)
COc1ccc(Cl)cc1N=Cc1ccc(OC2CSC2)cc1	none (no result: RORA act, M1 agonist, D1 mod, SF-1 act, M1 antag)
Cc1cc(C(F)F)n2ncc(C(=O)NCc3ccccc3C(F)(F)F)c2n1	D1 mod 5.28 | D1 PAM confirm 8576 | Isoprot counter active
